This passage reports IC50 results from ChEMBL document CHEMBL6083205, “A comprehensive apoptotic assessment of niloticin in cervical cancer cells: a tirucallane-type triterpenoid from Aphanamixis polystachya (Wall.) Parker” (RSC Med Chem, 2024).

Bounds are passed on as bounds.

In this test the test system is HeLa. Description: Antiproliferative activity against human HeLa cells assessed as inhibition of cell growth incubated for 24 hrs by MTT assay. The class given is functional, cell-based. The method, boiled down: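 Cells kept in DMEM with 10% FBS and 1% antibiotic-antimycotic at 37 °C and 5% CO2. Seeded at 8 × 10^3 cells per 100 μL and left 24 h, then exposed 24 h to 5, 10, 20, 50 or 100 μM. MTT at 0.5 mg/mL in HBSS was added for 2–4 h at 37 °C in the dark. Formazan was dissolved in DMSO, A570 was read, and IC50 was derived.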

`C[C@@H](C[C@@H](O)[C@H](O)C(C)(C)O)[C@@H]1CC[C@]2(C)C3=CC[C@H]4C(C)(C)[C@H](O)CC[C@]4(C)[C@H]3CC[C@@]12C`: the IC50 is > 100 µM. For the compound `C=C(C)[C@@H](O)[C@H](O)C[C@H](C)[C@@H]1CC[C@]2(C)C3=CC[C@H]4C(C)(C)C(=O)CC[C@]4(C)[C@H]3CC[C@@]12C`, the IC50 was > 100 µM. As for `COc1cccc2c1C(=O)c1c(O)c3c(c(O)c1C2=O)C[C@@](O)(C(=O)CO)C[C@@H]3O[C@H]1C[C@H](N)[C@H](O)[C@H](C)O1` [DOXORUBICIN], the figure is 32.2 µM.

In general, IC50 refers to the concentration that gives 50% inhibition.
